{
  "source": "ChEMBL document CHEMBL1124779",
  "about": "“Synthesis and antitumor activity of 1-[[(dialkylamino)alkyl]amino]-4-methyl-5H-pyrido[4,3-b]benzo[e]- and -benzo[g])indoles. A new class of antineoplastic agents” (1990)",
  "key": {"P388 [1]": {"tested_on": "P388", "test": "In vivo T/C (survival time treated/survival time control x 100) was determined against P388 leukemia cells at 20 mg/Kg", "assay_type": "functional, Mus musculus", "summary_of_the_method": "(§1)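 B6D2 F1 mice, at least five per group, were inoculated ip on day 0 with 10^6 viable P388 cells (25 mL/kg). Compounds were dissolved in distilled water and given ip (25 mL/kg) daily on days 1–4. Mortality was checked daily, with necropsy of dead animals. T/C×100 was median survival, treated versus control. Survivors beyond 50 days counted as cured and were excluded from the median.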"}, "P388 [2]": {"tested_on": "P388", "test": "In vitro cytotoxicity was determined against P388 leukemia cells", "assay_type": "functional", "conditions": "Mus musculus, read-out: ID50 (the source's name)", "summary_of_the_method": "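P388 cells in exponential growth, RPMI 1640 with 2 mM glutamine, 10 μM 2-mercaptoethanol and 10% FCS, 5% CO2, 37 °C. Cells at 10^5 cells/mL. Drugs in distilled water added on day 0. Cells counted by Coulter counter after 96 h. ID50 (μg/mL, 50% inhibition of proliferation) estimated by regression of concentration/response data.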"}, "[3]": {"test": "Tested for cytotoxicity in the multiple tumor disk diffusion soft agar assay at the dose of 15 ug/disk against solid tumor PO3", "assay_type": "functional, Mus musculus", "summary_of_the_method": "(§2)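 Soft agar disk diffusion: bottom layer 0.8% noble agar, top layer 0.47% noble agar, both in 1:1 CMRL-Fischer medium with 11% horse serum. Top layer seeded with 5×10^3 L1210 cells or 10^6 solid tumor cells (C38, PO3). Drug applied on a dried 6-mm filter-paper disk. Incubation 7-11 days. Inhibition zone measured by inverted microscope, in units (1 unit = 30 μm).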"}, "L1210 [4]": {"tested_on": "L1210", "test": "Tested for cytotoxicity in the multiple tumor disk diffusion soft agar assay at the dose of 15 ug/disk against leukemia L1210; U = 32 uM", "assay_type": "functional, Mus musculus", "summary_of_the_method": "as §2"}, "[5]": {"test": "Tested for cytotoxicity in the multiple tumor disk diffusion soft agar assay at the dose of 15 ug/disk against solid tumor C38; U = 32 uM", "assay_type": "functional, Mus musculus", "summary_of_the_method": "as §2"}, "L1210 [6]": {"tested_on": "L1210", "test": "Tested for cytotoxicity in the multiple tumor disk diffusion soft agar assay at the dose of 15 ug/disk against leukemia L1210; range is 300-380", "assay_type": "functional, Mus musculus", "summary_of_the_method": "as §2"}, "[7]": {"test": "Cytotoxicity in the multiple tumor disk diffusion soft agar assay at the dose of 15 ug/disk against solid tumor PO3", "assay_type": "functional, Mus musculus", "summary_of_the_method": "as §2"}, "[8]": {"test": "Cytotoxicity in the multiple tumor disk diffusion soft agar assay at the dose of 15 ug/disk against solid tumor C38.", "assay_type": "functional, Mus musculus", "summary_of_the_method": "as §2"}, "P388 [9]": {"tested_on": "P388", "test": "In vivo T/C (survival time treated/survival time control x 100) was determined against P388 leukemia cells at 40 mg/Kg", "assay_type": "functional, Mus musculus", "summary_of_the_method": "as §1"}, "L1210 [10]": {"tested_on": "L1210", "test": "Cytotoxicity in the multiple tumor disk diffusion soft agar assay at the dose of 15 ug/disk against leukemia L1210", "assay_type": "functional, Mus musculus", "summary_of_the_method": "as §2"}, "L1210 [11]": {"tested_on": "L1210", "test": "Tested for cytotoxicity in the multiple tumor disk diffusion soft agar assay at the dose of 15 ug/disk against leukemia L1210; range is 550-680", "assay_type": "functional, Mus musculus", "summary_of_the_method": "as §2"}, "[12]": {"test": "Tested for cytotoxicity in the multiple tumor disk diffusion soft agar assay at the dose of 15 ug/disk against solid tumor PO3; range is 430-480", "assay_type": "functional, Mus musculus"}, "P388 [13]": {"tested_on": "P388", "test": "In vivo T/C (survival time treated/survival time control x 100) was determined against P388 leukemia cells at 10 mg/Kg", "assay_type": "functional, Mus musculus", "summary_of_the_method": "as §1"}, "L1210 [14]": {"tested_on": "L1210", "test": "Tested for cytotoxicity in the multiple tumor disk diffusion soft agar assay at the dose of 15 ug/disk against leukemia L1210", "assay_type": "functional, Mus musculus", "summary_of_the_method": "as §2"}, "L1210 [15]": {"tested_on": "L1210", "test": "Tested for cytotoxicity in the multiple tumor disk diffusion soft agar assay at the dose of 15 ug/disk against leukemia L1210; range is 450-525", "assay_type": "functional, Mus musculus", "summary_of_the_method": "as §2"}, "[16]": {"test": "Tested for cytotoxicity in the multiple tumor disk diffusion soft agar assay at the dose of 15 ug/disk against solid tumor PO3; range is 300-450", "assay_type": "functional, Mus musculus", "summary_of_the_method": "as §2"}, "L1210 [17]": {"tested_on": "L1210", "test": "In vivo T/C (survival time treated/survival time control x 100) was determined against L1210 leukemia cells at 40 mg/Kg", "assay_type": "functional, Mus musculus", "summary_of_the_method": "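B6D2 F1 mice, at least five per group, were inoculated ip on day 0 with 10^5 viable L1210 cells (25 mL/kg). Compounds were dissolved in distilled water and given ip (25 mL/kg) on days 1–4. Deaths were checked daily, with necropsy to separate tumor from toxic death. T/C×100 was median survival of treated over controls. Mice surviving over 50 days counted as cured and were excluded from the median.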"}, "L1210 [18]": {"tested_on": "L1210", "test": "Tested for cytotoxicity in the multiple tumor disk diffusion soft agar assay at the dose of 15 ug/disk against leukemia L1210; range is 420-525", "assay_type": "functional, Mus musculus", "summary_of_the_method": "as §2"}},
  "data": [
    {"smiles": "CCN(CC)CCCNc1ncc(C)c2c1c1ccc3ccccc3c1n2C", "values": [
      {"measurement": "T/C x100", "setting": "P388 [1]", "result": 108},
      {"measurement": "IC50", "setting": "P388 [2]", "result": 0.375, "unit": "µg/mL"},
      {"measurement": "Cytotoxicity", "setting": "[3]", "result": 200, "unit": "U"},
      {"measurement": "Cytotoxicity", "setting": "L1210 [4]", "result": 450, "unit": "U"},
      {"measurement": "Cytotoxicity", "setting": "[5]", "result": 500, "unit": "U"},
      {"measurement": "Cytotoxicity", "setting": "L1210 [6]", "result": 300, "unit": "U"}
    ]},
    {"smiles": "COc1ccc2c(ccc3c2c2c(NCCCN(C)C)ncc(C)c2n3C)c1", "values": [
      {"measurement": "Cytotoxicity", "setting": "[7]", "result": 200, "unit": "U"},
      {"measurement": "Cytotoxicity", "setting": "[8]", "result": 325, "unit": "U"},
      {"measurement": "T/C x100", "setting": "P388 [9]", "result": 150},
      {"measurement": "Cytotoxicity", "setting": "L1210 [10]", "result": 425, "unit": "U"},
      {"measurement": "IC50", "setting": "P388 [2]", "result": 0.5, "unit": "µg/mL"},
      {"measurement": "Cytotoxicity", "setting": "L1210 [11]", "result": 550, "unit": "U"}
    ]},
    {"smiles": "CCN(CC)CCCNc1ncc(C)c2c1c1ccc3c(O)cccc3c1n2C", "values": [
      {"measurement": "Cytotoxicity", "setting": "[12]", "result": 430, "unit": "U"},
      {"measurement": "IC50", "setting": "P388 [2]", "result": 0.05, "unit": "µg/mL"},
      {"measurement": "Cytotoxicity", "setting": "L1210 [4]", "result": 500, "unit": "U"},
      {"measurement": "T/C x100", "setting": "P388 [13]", "result": 160},
      {"measurement": "Cytotoxicity", "setting": "[5]", "result": 730, "unit": "U"},
      {"measurement": "Cytotoxicity", "setting": "L1210 [14]", "result": 450, "unit": "U"}
    ]},
    {"smiles": "COc1ccc2c(ccc3[nH]c4c(C)cnc(NCC(C)CN(C)C)c4c32)c1", "note": "(configuration not stated)", "values": [
      {"measurement": "Cytotoxicity", "setting": "[7]", "result": 375, "unit": "U"},
      {"measurement": "Cytotoxicity", "setting": "[8]", "result": 425, "unit": "U"},
      {"measurement": "Cytotoxicity", "setting": "L1210 [15]", "result": 450, "unit": "U"},
      {"measurement": "T/C x100", "setting": "P388 [9]", "result": 151},
      {"measurement": "Cytotoxicity", "setting": "L1210 [10]", "result": 425, "unit": "U"},
      {"measurement": "IC50", "setting": "P388 [2]", "result": 0.55, "unit": "µg/mL"}
    ]},
    {"smiles": "Cc1c[nH]c(NCCCN(C)C)c2c3ccc4c(O)cccc4c3nc1-2", "values": [
      {"measurement": "Cytotoxicity", "setting": "[8]", "result": 400, "unit": "U"},
      {"measurement": "Cytotoxicity", "setting": "[16]", "result": 300, "unit": "U"},
      {"measurement": "T/C x100", "setting": "P388 [1]", "result": 169},
      {"measurement": "Cytotoxicity", "setting": "L1210 [10]", "result": 450, "unit": "U"},
      {"measurement": "IC50", "setting": "P388 [2]", "result": 0.05, "unit": "µg/mL"},
      {"measurement": "Cytotoxicity", "setting": "L1210 [14]", "result": 500, "unit": "U"}
    ]},
    {"smiles": "CCN(CC)CCCNc1[nH]cc(C)c2nc3ccc4cc(OC)ccc4c3c1-2", "values": [
      {"measurement": "T/C x100", "setting": "L1210 [17]", "result": 112},
      {"measurement": "T/C x100", "setting": "P388 [9]", "result": 189},
      {"measurement": "IC50", "setting": "P388 [2]", "result": 1, "unit": "µg/mL"}
    ]},
    {"smiles": "CCN(CC)CCCNc1ncc(C)c2[nH]c3ccc4ccccc4c3c12", "values": [
      {"measurement": "Cytotoxicity", "setting": "[8]", "result": 525, "unit": "U"},
      {"measurement": "Cytotoxicity", "setting": "L1210 [18]", "result": 420, "unit": "U"},
      {"measurement": "T/C x100", "setting": "P388 [9]", "result": 149},
      {"measurement": "IC50", "setting": "P388 [2]", "result": 0.18, "unit": "µg/mL"}
    ]}
  ]
}
